Activity calls are given as the source filed them. The rule behind the calls is not given here.
What was measured:
[1] = molecular target: T1, Toll-like receptor 4 (Mus musculus, UniProt Q9QUK6); experiment: Inhibition of LPS-induced TLR4 activation in mouse RAW264.7 cells assessed as reduction in NO production after 18 to 24 hrs; format: cell-based
T1 sequence (Q9QUK6 whole entry): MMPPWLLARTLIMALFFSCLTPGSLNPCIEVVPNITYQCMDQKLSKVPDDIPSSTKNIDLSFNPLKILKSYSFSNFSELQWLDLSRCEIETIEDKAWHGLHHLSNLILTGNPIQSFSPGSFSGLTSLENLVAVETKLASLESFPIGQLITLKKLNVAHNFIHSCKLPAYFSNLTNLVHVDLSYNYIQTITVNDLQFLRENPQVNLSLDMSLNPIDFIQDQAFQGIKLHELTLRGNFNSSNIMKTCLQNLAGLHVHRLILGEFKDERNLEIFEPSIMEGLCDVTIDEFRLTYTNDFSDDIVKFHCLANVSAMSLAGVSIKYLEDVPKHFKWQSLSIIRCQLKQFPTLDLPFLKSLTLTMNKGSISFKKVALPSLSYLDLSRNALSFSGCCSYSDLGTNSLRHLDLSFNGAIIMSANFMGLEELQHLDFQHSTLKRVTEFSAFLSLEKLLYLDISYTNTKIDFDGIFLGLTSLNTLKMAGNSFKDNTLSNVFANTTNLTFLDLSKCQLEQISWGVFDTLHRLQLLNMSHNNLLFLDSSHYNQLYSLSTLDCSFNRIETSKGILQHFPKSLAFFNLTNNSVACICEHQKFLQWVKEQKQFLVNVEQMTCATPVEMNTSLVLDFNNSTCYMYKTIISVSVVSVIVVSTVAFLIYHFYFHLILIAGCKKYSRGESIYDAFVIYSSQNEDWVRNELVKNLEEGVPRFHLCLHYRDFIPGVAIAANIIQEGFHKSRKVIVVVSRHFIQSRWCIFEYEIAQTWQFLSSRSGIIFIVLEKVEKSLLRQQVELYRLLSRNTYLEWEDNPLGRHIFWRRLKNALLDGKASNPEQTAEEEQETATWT
Summary of the method: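 RAW264.7 cells, 100,000 per well, grown 24 h in RPMI with 10% FBS, then switched to unsupplemented RPMI. LPS and compound added together, 18–24 h at 37 °C. Medium nitrite measured with 2,3-diaminonaphthalene (ex 365/em 450 nm) against a nitrite standard curve. Quadruplicate; IC50 by a modified Kou-type method.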

[2] = system: Blood; experiment: Cytotoxicity against human whole blood assessed as hemolysis at 1 mM; format: tissue-based; details: 1000 µM
Summary of the method: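 Human whole blood anticoagulated with lepirudin, exposed to compound at up to 1 mM; hemolysis checked.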

[3] = molecular target: Serine/threonine-protein kinase pim-1 (Homo sapiens) (UniProt P11309); experiment: Inhibition of PIM1 at 16 uM by luciferase fragment complementation assay
[4] = molecular target: Glycogen synthase kinase-3 alpha (Homo sapiens) (UniProt P49840); experiment: Inhibition of GSK3alpha at 16 uM by luciferase fragment complementation assay
[5] = molecular target: Mitogen-activated protein kinase 1 (Homo sapiens) (UniProt P28482); experiment: Inhibition of […] at 16 uM by luciferase fragment complementation assay
[6] = molecular target: Hepatocyte growth factor receptor (Homo sapiens) (UniProt P08581); experiment: Inhibition of MET at 16 uM by luciferase fragment complementation assay
[7] = molecular target: Proto-oncogene tyrosine-protein kinase Src (Homo sapiens) (UniProt P12931); experiment: Inhibition of SRC at 16 uM by luciferase fragment complementation assay
[8] = molecular target: Calcium/calmodulin-dependent protein kinase type 1 (Homo sapiens) (UniProt Q14012); experiment: Inhibition of CAMK1 at 16 uM by luciferase fragment complementation assay
[9] = molecular target: Platelet-derived growth factor receptor beta (Homo sapiens) (UniProt P09619); experiment: Inhibition of PDGFRB at 16 uM by luciferase fragment complementation assay
[10] = molecular target: Serine/threonine-protein kinase PAK 1 (Homo sapiens) (UniProt Q13153); experiment: Inhibition of PAK1 at 16 uM by luciferase fragment complementation assay
[11] = molecular target: Discoidin domain-containing receptor 2 (Homo sapiens) (UniProt Q16832); experiment: Inhibition of DDR2 at 16 uM by luciferase fragment complementation assay
[12] = molecular target: Protein kinase C gamma type (Homo sapiens) (UniProt P05129); experiment: Inhibition of PKCgamma at 16 uM by luciferase fragment complementation assay
[13] = molecular target: RAC-alpha serine/threonine-protein kinase (Homo sapiens) (UniProt P31749); experiment: Inhibition of AKT1 at 16 uM by luciferase fragment complementation assay
[14] = molecular target: Serine/threonine-protein kinase PLK4 (Homo sapiens) (UniProt O00444); experiment: Inhibition of PLK4 at 16 uM by luciferase fragment complementation assay
[15] = molecular target: T2, Toll-like receptor 4 (Homo sapiens, UniProt O00206); experiment: Inhibition of LPS-induced TLR4 activation in human whole blood assessed as inhibition of IL-6 release at 500 uM preincubated for 5 to 10 mins
Summary of the method: (§1)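 Fresh human blood anticoagulated with lepirudin, preincubated with compound 5–10 min at 37 °C, then stimulated with 100 ng/mL ultrapure E. coli 0111:B4 LPS, rotating 2 h at 37 °C. Stopped with EDTA 10 mM final; plasma TNF-α, IL-8 and IL-6 measured by singleplex Bio-plex, expressed as % of LPS without inhibitor. n = 3 or 9, paired two-sided t-test.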

[16] = molecular target: T2, Toll-like receptor 4; experiment: Inhibition of LPS-induced TLR4 activation in human whole blood assessed as inhibition of IL-8 release preincubated for 5 to 10 mins; summary of the method: as §1
[17] = molecular target: T2, Toll-like receptor 4; experiment: Inhibition of LPS-induced TLR4 activation in human whole blood assessed as inhibition of IL-6 release preincubated for 5 to 10 mins; summary of the method: as §1
[18] = molecular target: T2, Toll-like receptor 4; experiment: Inhibition of LPS-induced TLR4 activation in human whole blood assessed as inhibition of TNFalpha release at 500 uM preincubated for 5 to 10 mins; summary of the method: as §1
[19] = molecular target: T2, Toll-like receptor 4; experiment: Inhibition of LPS-induced TLR4 activation in human whole blood assessed as inhibition of IL-6 release at 250 uM preincubated for 5 to 10 mins; summary of the method: as §1
[20] = molecular target: T2, Toll-like receptor 4; experiment: Inhibition of LPS-induced TLR4 activation in human whole blood assessed as inhibition of TNFalpha release preincubated for 5 to 10 mins; summary of the method: as §1
[21] = molecular target: T2, Toll-like receptor 4; experiment: Inhibition of LPS-induced TLR4 activation in human whole blood assessed as inhibition of IL-8 release at 500 uM preincubated for 5 to 10 mins; summary of the method: as §1

T2 sequence (O00206 whole entry): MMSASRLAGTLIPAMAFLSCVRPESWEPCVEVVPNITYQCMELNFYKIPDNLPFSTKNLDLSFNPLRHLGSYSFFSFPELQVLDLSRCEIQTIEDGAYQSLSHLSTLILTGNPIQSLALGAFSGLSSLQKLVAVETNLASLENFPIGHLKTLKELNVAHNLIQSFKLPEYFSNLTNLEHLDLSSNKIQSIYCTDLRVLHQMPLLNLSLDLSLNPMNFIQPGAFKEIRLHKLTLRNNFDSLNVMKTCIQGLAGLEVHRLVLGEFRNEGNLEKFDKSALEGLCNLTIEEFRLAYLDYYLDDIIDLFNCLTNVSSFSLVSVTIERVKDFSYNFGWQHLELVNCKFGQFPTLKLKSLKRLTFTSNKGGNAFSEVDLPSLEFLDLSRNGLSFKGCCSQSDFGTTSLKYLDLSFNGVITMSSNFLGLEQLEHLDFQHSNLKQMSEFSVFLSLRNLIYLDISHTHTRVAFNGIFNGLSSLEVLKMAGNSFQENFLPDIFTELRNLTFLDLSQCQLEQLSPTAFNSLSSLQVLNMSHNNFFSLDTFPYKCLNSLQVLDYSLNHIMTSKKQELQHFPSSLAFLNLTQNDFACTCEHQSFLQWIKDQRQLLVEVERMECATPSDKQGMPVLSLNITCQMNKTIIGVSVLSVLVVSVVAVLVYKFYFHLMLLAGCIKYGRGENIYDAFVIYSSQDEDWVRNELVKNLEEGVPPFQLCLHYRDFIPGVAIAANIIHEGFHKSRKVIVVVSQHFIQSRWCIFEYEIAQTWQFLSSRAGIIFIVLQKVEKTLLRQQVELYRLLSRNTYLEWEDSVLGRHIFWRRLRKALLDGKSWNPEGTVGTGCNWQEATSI
Chain of Serine/threonine-protein kinase pim-1 (Homo sapiens) (P11309 whole entry, looked up, the tested form may be a part): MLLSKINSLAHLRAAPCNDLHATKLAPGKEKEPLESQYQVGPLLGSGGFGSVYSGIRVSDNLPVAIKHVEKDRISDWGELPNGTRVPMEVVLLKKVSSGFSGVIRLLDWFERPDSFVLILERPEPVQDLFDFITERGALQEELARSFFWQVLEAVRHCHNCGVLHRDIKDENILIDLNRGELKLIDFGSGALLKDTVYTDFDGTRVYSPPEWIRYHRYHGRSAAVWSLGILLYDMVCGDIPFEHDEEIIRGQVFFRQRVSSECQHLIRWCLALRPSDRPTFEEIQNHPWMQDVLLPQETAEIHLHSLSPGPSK
Chain of Mitogen-activated protein kinase 1 (Homo sapiens) (P28482 whole entry, the tested form may be a part): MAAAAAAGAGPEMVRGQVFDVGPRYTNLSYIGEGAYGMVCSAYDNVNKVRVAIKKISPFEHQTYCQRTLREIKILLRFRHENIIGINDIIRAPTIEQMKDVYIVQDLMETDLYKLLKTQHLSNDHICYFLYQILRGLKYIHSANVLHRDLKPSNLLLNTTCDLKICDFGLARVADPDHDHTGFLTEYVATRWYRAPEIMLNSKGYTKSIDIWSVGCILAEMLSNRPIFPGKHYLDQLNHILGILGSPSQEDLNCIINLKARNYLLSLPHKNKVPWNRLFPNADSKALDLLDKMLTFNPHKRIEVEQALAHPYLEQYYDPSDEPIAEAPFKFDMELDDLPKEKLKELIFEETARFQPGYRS
Chain of Discoidin domain-containing receptor 2 (Homo sapiens) (Q16832 whole entry, the tested form may be a part): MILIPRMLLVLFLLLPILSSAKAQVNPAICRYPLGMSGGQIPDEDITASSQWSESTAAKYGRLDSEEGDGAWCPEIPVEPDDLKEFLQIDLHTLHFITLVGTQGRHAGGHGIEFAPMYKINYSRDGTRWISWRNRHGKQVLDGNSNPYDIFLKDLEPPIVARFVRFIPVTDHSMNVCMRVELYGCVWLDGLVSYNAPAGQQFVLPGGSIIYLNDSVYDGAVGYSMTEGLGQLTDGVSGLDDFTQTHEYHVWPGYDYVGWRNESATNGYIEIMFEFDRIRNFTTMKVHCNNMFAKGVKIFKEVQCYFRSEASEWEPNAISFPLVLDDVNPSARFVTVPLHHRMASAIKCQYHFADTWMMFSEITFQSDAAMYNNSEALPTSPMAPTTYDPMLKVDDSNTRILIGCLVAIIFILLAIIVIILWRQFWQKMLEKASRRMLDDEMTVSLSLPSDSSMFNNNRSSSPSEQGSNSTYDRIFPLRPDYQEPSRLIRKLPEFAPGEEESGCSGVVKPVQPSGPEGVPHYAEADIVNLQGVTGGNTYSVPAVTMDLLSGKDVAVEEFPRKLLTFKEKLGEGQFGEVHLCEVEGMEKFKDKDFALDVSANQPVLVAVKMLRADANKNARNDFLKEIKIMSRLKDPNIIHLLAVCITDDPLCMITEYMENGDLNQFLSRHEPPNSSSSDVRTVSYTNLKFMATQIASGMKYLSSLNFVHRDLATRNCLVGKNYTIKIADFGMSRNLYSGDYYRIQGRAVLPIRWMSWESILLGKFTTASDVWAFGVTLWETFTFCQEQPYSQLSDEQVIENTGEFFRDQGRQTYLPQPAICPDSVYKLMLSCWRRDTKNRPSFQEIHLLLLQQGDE
Chain of Calcium/calmodulin-dependent protein kinase type 1 (Homo sapiens) (Q14012 whole entry, looked up, the tested form may be a part): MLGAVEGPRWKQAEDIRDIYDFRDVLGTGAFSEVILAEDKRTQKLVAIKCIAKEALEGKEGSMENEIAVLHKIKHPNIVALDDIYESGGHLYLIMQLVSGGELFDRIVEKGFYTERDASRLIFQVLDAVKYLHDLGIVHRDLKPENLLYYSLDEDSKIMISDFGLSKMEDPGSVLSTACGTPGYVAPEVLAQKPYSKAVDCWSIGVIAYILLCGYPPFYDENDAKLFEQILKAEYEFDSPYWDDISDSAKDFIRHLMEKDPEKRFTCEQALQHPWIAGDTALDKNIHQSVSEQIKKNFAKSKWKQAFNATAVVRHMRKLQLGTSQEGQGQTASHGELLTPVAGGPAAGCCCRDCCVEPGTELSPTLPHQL
Chain of Hepatocyte growth factor receptor (Homo sapiens) (P08581 whole entry, the tested form may be a part): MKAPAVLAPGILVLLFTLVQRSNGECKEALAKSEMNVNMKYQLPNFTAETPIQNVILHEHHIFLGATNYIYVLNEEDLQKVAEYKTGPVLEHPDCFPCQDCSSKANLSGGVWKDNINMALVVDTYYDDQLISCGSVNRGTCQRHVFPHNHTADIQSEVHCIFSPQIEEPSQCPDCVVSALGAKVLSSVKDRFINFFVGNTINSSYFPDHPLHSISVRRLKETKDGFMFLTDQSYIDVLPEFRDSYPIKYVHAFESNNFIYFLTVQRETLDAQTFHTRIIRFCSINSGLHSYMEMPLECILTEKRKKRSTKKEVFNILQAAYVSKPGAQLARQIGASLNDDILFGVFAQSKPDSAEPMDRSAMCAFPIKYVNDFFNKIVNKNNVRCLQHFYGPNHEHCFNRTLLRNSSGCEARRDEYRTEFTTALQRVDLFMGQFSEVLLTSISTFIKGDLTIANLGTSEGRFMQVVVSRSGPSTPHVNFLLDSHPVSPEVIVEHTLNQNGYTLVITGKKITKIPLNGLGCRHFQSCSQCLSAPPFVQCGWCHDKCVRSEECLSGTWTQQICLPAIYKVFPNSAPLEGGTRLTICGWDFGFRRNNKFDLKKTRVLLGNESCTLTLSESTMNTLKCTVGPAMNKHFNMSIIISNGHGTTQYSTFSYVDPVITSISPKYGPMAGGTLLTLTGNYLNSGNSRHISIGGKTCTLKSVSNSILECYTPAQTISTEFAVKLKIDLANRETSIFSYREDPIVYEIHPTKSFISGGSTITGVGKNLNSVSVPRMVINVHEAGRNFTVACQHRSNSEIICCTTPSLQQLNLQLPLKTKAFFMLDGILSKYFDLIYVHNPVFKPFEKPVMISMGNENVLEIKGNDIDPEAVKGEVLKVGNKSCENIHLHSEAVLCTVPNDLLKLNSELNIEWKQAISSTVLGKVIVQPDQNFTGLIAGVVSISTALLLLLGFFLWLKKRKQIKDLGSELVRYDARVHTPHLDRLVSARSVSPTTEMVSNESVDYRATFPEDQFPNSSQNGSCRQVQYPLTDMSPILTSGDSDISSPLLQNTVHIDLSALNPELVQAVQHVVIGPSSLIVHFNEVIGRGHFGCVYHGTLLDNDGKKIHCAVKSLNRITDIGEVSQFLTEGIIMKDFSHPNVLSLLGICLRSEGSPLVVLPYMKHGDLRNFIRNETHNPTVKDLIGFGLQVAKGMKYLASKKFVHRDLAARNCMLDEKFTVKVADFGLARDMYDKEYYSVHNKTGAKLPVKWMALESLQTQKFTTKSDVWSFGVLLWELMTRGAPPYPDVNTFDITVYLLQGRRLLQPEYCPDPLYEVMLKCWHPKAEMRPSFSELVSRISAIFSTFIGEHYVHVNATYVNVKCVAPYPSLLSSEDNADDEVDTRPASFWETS
Chain of Serine/threonine-protein kinase PAK 1 (Homo sapiens) (Q13153 whole entry, the tested form may be a part): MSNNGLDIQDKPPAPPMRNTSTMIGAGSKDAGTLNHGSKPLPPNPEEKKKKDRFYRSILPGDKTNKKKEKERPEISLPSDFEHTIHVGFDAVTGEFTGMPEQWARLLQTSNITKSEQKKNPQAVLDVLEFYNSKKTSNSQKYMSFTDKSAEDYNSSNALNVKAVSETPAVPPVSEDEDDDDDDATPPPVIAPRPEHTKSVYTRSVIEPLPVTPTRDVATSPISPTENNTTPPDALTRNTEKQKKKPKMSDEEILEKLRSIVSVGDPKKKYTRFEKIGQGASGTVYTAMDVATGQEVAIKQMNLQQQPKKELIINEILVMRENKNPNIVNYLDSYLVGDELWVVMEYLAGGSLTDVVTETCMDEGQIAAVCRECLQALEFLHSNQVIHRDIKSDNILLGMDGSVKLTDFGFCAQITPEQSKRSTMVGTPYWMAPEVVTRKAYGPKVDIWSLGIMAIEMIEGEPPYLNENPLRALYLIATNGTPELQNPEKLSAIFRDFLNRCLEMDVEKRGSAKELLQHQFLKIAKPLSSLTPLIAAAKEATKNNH

Row | Structure (SMILES) | IC50 [1] [µM] | Activity [2] | other results
1 | CCOc1ccc(OCC(O)CN(C)Cc2c(C)nn(Cc3ccccc3C(F)(F)F)c2C)cc1 (racemic) | 32.1 | Non-toxic | 
2 | COCCc1ccc(OCC(O)CN(C)Cc2c(C)nn(Cc3ccccc3Cl)c2C)cc1 (racemic) | 57.3 | Non-toxic | 
3 | CCOc1ccc(OCC(O)CN(C)Cc2c(C)nn(Cc3ccccc3F)c2C)cc1 (racemic) | 47.7 | Non-toxic | 
4 | CCOc1ccc(OCC(O)CN(C)Cc2c(C)nn(Cc3ccccc3OC)c2C)cc1 (racemic) | > 100 | Non-toxic | 
5 | C=Cc1ccccc1Cn1nc(C)c(CN(C)CC(O)COc2ccc(OCC)cc2)c1C (racemic) | 24.7 | Non-toxic | 
6 | Cc1nn(Cc2ccccc2C(F)(F)F)c(C)c1CN(C)CC(O)COc1ccc(C(F)(F)F)cc1 (racemic) | 27.3 | Non-toxic | 
7 | COc1ccccc1OCC(O)CN(C)Cc1c(C)nn(Cc2ccccc2Cl)c1C (racemic) | 92.5 | Non-toxic | 
8 | CCOc1ccc(OC[C@H](O)CN(C)Cc2c(C)nn(Cc3ccccc3Cl)c2C)cc1 | 24.8 | Non-toxic | 
9 | C=CCOc1ccc(OCC(O)CN(C)Cc2c(C)nn(Cc3ccccc3C=C)c2C)cc1 (racemic) | 23.1 | Non-toxic | 
10 | Cc1nn(Cc2ccccc2Cl)c(C)c1CN(C)CC(O)COc1ccccc1 (racemic) | 64.3 | Non-toxic | 
11 | CCOc1ccc(OCC(O)CN(C)Cc2c(C)nn(Cc3ccccc3C)c2C)cc1 (racemic) | 47.7 | Non-toxic | 
12 | Cc1nn(Cc2ccccc2Cl)c(C)c1CN(C)CC(O)COc1ccc(C#N)cc1 (racemic) | 52.7 | Non-toxic | 
13 | CCOc1ccc(OCC(O)CN(C)Cc2c(C)nn(Cc3ccc(OC)cc3)c2C)cc1 (racemic) | 67.6 | Non-toxic | 
14 | Cc1nn(Cc2ccccc2)c(C)c1CN(C)CC(O)COc1ccccc1 (racemic) | > 100 | Non-toxic | inhibition [15]: Active; inhibition [16]: Dose-dependent effect; inhibition [17]: Dose-dependent effect; inhibition [18]: Active; inhibition [19]: inactive; inhibition [20]: Dose-dependent effect; inhibition [21]: Active
15 | C=CCOc1ccc(OCC(O)CN(C)Cc2c(C)nn(Cc3ccccc3Cl)c2C)cc1 (racemic) | 44.6 | Non-toxic | 
16 | CCOc1ccc(OCC(O)CN(C)Cc2c(C)nn(Cc3ccccc3)c2C)cc1 (racemic) | 51.8 | Non-toxic | 

The next lines start with results.

Row | IC50 [1] [µM] | Structure (SMILES) | Activity [2] | other results
17 | 21.8 | CCOc1ccc(OCC(O)CN(C)Cc2c(C)nn(Cc3ccc(Cl)c(Cl)c3)c2C)cc1 (racemic) | Non-toxic | 
18 | 20.1 | Cc1nn(Cc2ccccc2Cl)c(C)c1CN(C)CC(O)COc1ccc(Cl)c(Cl)c1 (racemic) | Non-toxic | 
19 | 16.1 | Cc1nn(Cc2ccccc2Cl)c(C)c1CN(C)CC(O)COc1ccc(Cl)cc1 (racemic) | Non-toxic | inhibition [3]: ≤ 27%; inhibition [4]: ≤ 27%; inhibition [5]: ≤ 27%; inhibition [6]: ≤ 27%; inhibition [7]: ≤ 27%; inhibition [8]: ≤ 27%; inhibition [9]: ≤ 27%; inhibition [10]: ≤ 27%; inhibition [11]: ≤ 27%; inhibition [12]: ≤ 27%; inhibition [13]: ≤ 27%; inhibition [14]: ≤ 27%
20 | 24.3 | CCOc1ccc(OC[C@@H](O)CN(C)Cc2c(C)nn(Cc3ccccc3Cl)c2C)cc1 | Non-toxic | 
21 | 23.7 | Cc1nn(Cc2ccccc2Cl)c(C)c1CN(C)CC(O)COc1ccc(C(F)(F)F)cc1 (racemic) | Non-toxic | 
22 | 23.2 | C=Cc1ccccc1Cn1nc(C)c(CN(C)CC(O)COc2ccc(Cl)cc2)c1C (racemic) | Non-toxic | 
23 | 19.8 | CCOc1ccc(OCC(CN(C)Cc2c(C)nn(Cc3ccccc3Cl)c2C)OC)cc1 (racemic) |  | 
24 | 16.5 | CCOc1ccc(OCC(O)CN(C)Cc2c(C)nn(Cc3cccc(Cl)c3)c2C)cc1 (racemic) | Non-toxic | 
25 | 15.5 | Cc1nn(Cc2ccccc2Cl)c(C)c1CN(C)C[C@@H](O)COc1ccc(Cl)cc1 | Non-toxic | 
26 | 15.6 | Cc1nn(Cc2ccccc2Cl)c(C)c1CN(C)C[C@H](O)COc1ccc(Cl)cc1 | Non-toxic | 

Reference: ChEMBL document CHEMBL1821673, “Development of β-amino alcohol derivatives that inhibit Toll-like receptor 4 mediated inflammatory response as potential antiseptics” (J Med Chem, 2011)
